Assays:
[1] = In vivo apparent biliary clearance in iv dosed Sprague-Dawley rat by LC-MS/MS analysis; format: ADME, organism-based, Bile
[2] = Unbound fraction in Sprague-Dawley rat plasma at 100 uM by equilibrium dialysis method
[3] = In vivo intrinsic biliary clearance in iv dosed Sprague-Dawley rat by LC-MS/MS analysis; format: ADME, organism-based, Bile
Hepatocyte = assay: Drug uptake in sandwich cultured Sprague-Dawley rat hepatocytes by LC-MS/MS analysis; format: ADME, cell-based
How it was run: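 Hepatocytes came from male Sprague-Dawley rats by two-step collagenase perfusion (viability >90%). They were seeded at 5 × 10^5 cells/well on collagen, overlaid with Matrigel 0.25 mg/mL on day 2, and cultured 72 h. Cells were preincubated 10 min at 37°C in HBSS or Ca2+/Mg2+-free HBSS with 1 mmol/L EGTA. Substrate (0.5 or 1 μmol/L) was incubated 15 min. Cells were then rinsed ice-cold, lysed in Triton X-100, and analyzed by LC-MS/MS, normalized to BCA protein. n = 3.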

[4] = Drug uptake in iv dosed Sprague-Dawley rat liver after 5 hrs by LC-MS/MS analysis; format: ADME, organism-based; settings: read-out: Drug uptake
How it was run: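 Rats (9 weeks old) were anesthetized with isoflurane, and the femoral vein and common bile duct were cannulated; animals were held in Bollman cages. Compound (1 mg/mL in saline, or in saline:dimethylacetamide 1:1) was infused IV at 0.2 mL/h to reach steady-state plasma levels. Livers were taken 5 h after infusion start, extracted with acetonitrile containing internal standard, and analyzed by LC-MS/MS. n = 5.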

[5] = Biliary excretion in Eisai hyperbilirubinemic mutant rat at 20 mg/kg, iv administered as single dose by HPLC analysis; format: ADME, organism-based; set-up: dose 20 mg/kg, route intravenous; settings: bile, read-out: Drug excretion
[6] = Total clearance in Eisai hyperbilirubinemic mutant rat at 20 mg/kg, iv administered as single dose by HPLC analysis; format: ADME, organism-based; set-up: dose 20 mg/kg, route intravenous; settings: in vivo
[7] = Total clearance in rat; format: ADME, organism-based; settings: in vivo
[8] = Biliary excretion in rat; format: ADME; settings: bile, read-out: Drug excretion

| SMILES | CL(app) [1] | fraction unbound at 100 µM [2] | CL [3] | Drug uptake (Hepatocyte) | concentration at 5 h [4] | dose excreted [5] | clearance [6] | clearance [7] | dose excreted [8] |
| --- | --- | --- | --- | --- | --- | --- | --- | --- | --- |
| Cc1cc(O)c(C(=O)N[C@@H](C(=O)N[C@@H]2C(=O)N3C(C(=O)O)=C(CSc4nnnn4C)CS[C@H]23)c2ccc(O)cc2)cn1 [CEFPIRAMIDE] | 4.72 mL/min/kg | 0.158 | 3.357 mL/min/kg | 1 µmol/L | 2.6 µM | 57.8% | 8.15 mL/min/kg | – | – |
| CC[C@H](C)C(=O)O[C@H]1C[C@H](O)C=C2C=C[C@H](C)[C@H](CC[C@@H](O)C[C@@H](O)CC(=O)O)[C@H]21 [PRAVASTATIN] | 27.4 mL/min/kg | 0.705 | 6.723 mL/min/kg | 1.9 µmol/L | 1.9 µM | – | – | – | – |
| CC[C@@]1(O)C(=O)OCc2c1cc1n(c2=O)Cc2cc3c(CN(C)C)c(O)ccc3nc2-1 [TOPOTECAN] | 5.3 mL/min/kg | 0.747 | 0.458 mL/min/kg | 3.3 µmol/L | 6.9 µM | – | – | 40.1 mL/min/kg | 13.2% |
| CO[C@@]1(NC(=O)CSCC#N)C(=O)N2C(C(=O)O)=C(CSc3nnnn3C)CS[C@@H]21 [CEFMETAZOLE] | 6.22 mL/min/kg | 0.738 | 3.57 mL/min/kg | 11.4 µmol/L | 5.1 µM | – | – | – | – |
| CCN1CCN(C(=O)N[C@@H](C(=O)N[C@@H]2C(=O)N3C(C(=O)O)=C(CSc4nnnn4C)CS[C@H]23)c2ccc(O)cc2)C(=O)C1=O [CEFOPERAZONE] | – | – | – | 2.6 µmol/L | 2.5 µM | – | – | – | – |

Now from value to molecule:

| CL(app) [1] | fraction unbound at 100 µM [2] | CL [3] | Drug uptake (Hepatocyte) | concentration at 5 h [4] | dose excreted [5] | clearance [6] | clearance [7] | dose excreted [8] | SMILES |
| --- | --- | --- | --- | --- | --- | --- | --- | --- | --- |
| 2.8 mL/min/kg | 0.01 | 1.11 mL/min/kg | 26 µmol/L | 19.1 µM | – | – | – | – | CCCc1nc(C(C)(C)O)c(C(=O)O)n1Cc1ccc(-c2ccccc2-c2nnn[nH]2)cc1 [OLMESARTAN] |
| 24.17 mL/min/kg | 0.035 | 2.505 mL/min/kg | 11.8 µmol/L | 7.1 µM | – | – | – | – | CC(C)c1nc(N(C)S(C)(=O)=O)nc(-c2ccc(F)cc2)c1/C=C/[C@@H](O)C[C@@H](O)CC(=O)O [ROSUVASTATIN] |
| 3.5 mL/min/kg | 0.003 | 1.18 mL/min/kg | 17.5 µmol/L | 17.4 µM | – | – | – | – | CCCCC(=O)N(Cc1ccc(-c2ccccc2-c2nnn[nH]2)cc1)[C@H](C(=O)O)C(C)C |
